Measurements published in ChEMBL document CHEMBL3044755, “5-Methyl-1,2,3-thiadiazoles synthesized via ugi reaction and their fungicidal and antiviral activities” (J Agric Food Chem, 2010).

Experiments:
Tobacco mosaic virus [1] = assay: In vitro antiviral activity against Tobacco mosaic virus (TMV) infected tobacco leaves at 500 ug/ml; type: functional
Rhizoctonia solani = assay: Fungicidal activity against Rhizoctonia solani at 50 ug/ml by growth inhibition method; type: functional; details: read-out: GI
Method in brief: (§1)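 Mycelial growth inhibition on potato dextrose agar. The panel covered Alternaria solani, Botrytis cinerea, Cercospora arachidicola, C. beticola, Colletotrichum lagenarium, Fusarium oxysporum, Gibberella zeae, Puccinia triticina, Phytophthora infestans, Physalospora piricola, Pellicularia sasakii and Rhizoctonia solani.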

Alternaria solani = assay: Fungicidal activity against Alternaria solani at 50 ug/ml by growth inhibition method; type: functional; details: read-out: GI; method in brief: as §1
Thanatephorus cucumeris = assay: Fungicidal activity against Thanatephorus cucumeris at 50 ug/ml by growth inhibition method; type: functional; details: read-out: GI; method in brief: as §1
Colletotrichum lagenaria = assay: Fungicidal activity against Colletotrichum lagenaria at 50 ug/ml by growth inhibition method; type: functional; details: read-out: GI; method in brief: as §1
[2] = system: Botryosphaeria berengeriana; assay: Fungicidal activity against Botryosphaeria berengeriana at 50 ug/ml by growth inhibition method; type: functional; details: read-out: GI; method in brief: as §1
Nicotiana tabacum [3] = assay: Induction of systemic acquired resistance activity in TMV infected-Nicotiana tabacum (tobacco) leaves at 50 ug/ml; type: functional
Method in brief: (§2)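 Tobacco/TMV system used for systemic acquired resistance induction. Inhibition ratio calculated from mean lesion numbers on inoculated leaves relative to corresponding control. Tiadinil and ribavirin run as controls.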

Tobacco mosaic virus [4] = assay: In vivo antiviral activity against Tobacco mosaic virus (TMV) infected tobacco leaves assessed as protective effect at 100 ug/ml treated 12 hr before viral inoculation measured at 2-3 days after viral challenge; type: functional
Method in brief: (§3)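 Six-leaf tobacco; compound solution smeared over whole leaves, dried in greenhouse, then after 12 h TMV (5.88 10-2 μg/mL) rubbed onto upper three leaves, with solvent on lower three leaves as control. Local lesions counted 2-3 days post-inoculation, three repetitions. Inhibition (%) = (CK − A)/CK × 100 from mean lesion numbers.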

Tobacco mosaic virus [5] = assay: In vivo antiviral activity against Tobacco mosaic virus (TMV) infected tobacco leaves assessed as inactivation effect at 500 ug/ml co-treated with virus for 30 min before inoculation onto leaves measured at 2-3 days after viral challenge; type: functional
Method in brief: (§4)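 TMV (5.88 10-2 μg/mL) mixed with equal volume of compound solution for 30 min, then rubbed onto upper three leaves of six-leaf tobacco; solvent on lower three leaves as control. Lesions counted 2-3 days later, three repetitions. Inhibition (%) = (CK − A)/CK × 100 from mean lesion counts.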

Mycosphaerella arachidis = assay: Fungicidal activity against Mycosphaerella arachidis at 50 ug/ml by growth inhibition method; type: functional; details: read-out: GI; method in brief: as §1
Tobacco mosaic virus [6] = assay: In vivo antiviral activity against Tobacco mosaic virus (TMV) infected tobacco leaves assessed as protective effect at 500 ug/ml treated 12 hr before viral inoculation measured at 2-3 days after viral challenge; type: functional; method in brief: as §3
Nicotiana tabacum [7] = assay: Induction of systemic acquired resistance activity in TMV infected-Nicotiana tabacum (tobacco) leaves at 100 ug/ml; type: functional; method in brief: as §2
Phytophthora infestans = assay: Fungicidal activity against Phytophthora infestans at 50 ug/ml by growth inhibition method; type: functional; details: read-out: GI; method in brief: as §1
Tobacco mosaic virus [8] = assay: In vitro antiviral activity against Tobacco mosaic virus (TMV) infected tobacco leaves at 100 ug/ml; type: functional
Fusarium graminearum = assay: Fungicidal activity against Fusarium graminearum at 50 ug/ml by growth inhibition method; type: functional; details: read-out: GI; method in brief: as §1
Nicotiana tabacum [9] = assay: Phytotoxicity against Nicotiana tabacum (tobacco) plant; type: organism-based; details: in vivo
Tobacco mosaic virus [10] = assay: In vivo antiviral activity against Tobacco mosaic virus (TMV) infected tobacco leaves assessed as curative effect at 100 ug/ml treated after viral inoculation measured at 2-3 days after viral challenge; type: functional
Method in brief: (§5)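 Curative test: whole six-leaf tobacco leaves rubbed with TMV (5.88 10-2 μg/mL), dried in greenhouse, then compound smeared on upper three leaves and solvent on lower three as control. Local lesions scored 2-3 days after inoculation, three repetitions. Inhibition (%) = (CK − A)/CK × 100 on mean lesion numbers.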

Tobacco mosaic virus [11] = assay: In vivo antiviral activity against Tobacco mosaic virus (TMV) infected tobacco leaves assessed as curative effect at 500 ug/ml treated after viral inoculation measured at 2-3 days after viral challenge; type: functional; method in brief: as §5
Tobacco mosaic virus [12] = assay: In vivo antiviral activity against Tobacco mosaic virus (TMV) infected tobacco leaves assessed as inactivation effect at 100 ug/ml co-treated with virus for 30 min before inoculation onto leaves measured at 2-3 days after viral challenge; type: functional; method in brief: as §4
Cercospora beticola = assay: Fungicidal activity against Cercospora beticola at 50 ug/ml by growth inhibition method; type: functional; details: read-out: GI; method in brief: as §1
Puccinia triticina = assay: Fungicidal activity against Puccinia triticina at 50 ug/ml by growth inhibition method; type: functional; details: read-out: GI; method in brief: as §1
Fusarium oxysporum = assay: Fungicidal activity against Fusarium oxysporum at 50 ug/ml by growth inhibition method; type: functional; details: read-out: GI; method in brief: as §1
Tobacco mosaic virus [13] = assay: In vitro antiviral activity against Tobacco mosaic virus (TMV) infected tobacco leaves at 200 ug/ml; type: functional
Botrytis cinerea = assay: Fungicidal activity against Botryotinia fuckeliana at 50 ug/ml by growth inhibition method; type: functional; details: read-out: GI; method in brief: as §1

| Compound | inhibition at 500 µg/mL (Tobacco mosaic virus [1]) [%] | inhibition of growth at 50 µg/mL (Alternaria solani) [%] | inhibition of growth at 50 µg/mL (Thanatephorus cucumeris) [%] | inhibition of growth at 50 µg/mL (Colletotrichum lagenaria) [%] | inhibition of growth at 50 µg/mL [2] [%] | inhibition of growth at 50 µg/mL (Mycosphaerella arachidis) [%] | inhibition of growth at 50 µg/mL (Phytophthora infestans) [%] | inhibition of growth at 50 µg/mL (Fusarium graminearum) [%] | inhibition of growth at 50 µg/mL (Cercospora beticola) [%] | inhibition of growth at 50 µg/mL (Fusarium oxysporum) [%] | inhibition at 200 µg/mL (Tobacco mosaic virus [13]) [%] | inhibition of growth at 50 µg/mL (Botrytis cinerea) [%] | further results |
| --- | --- | --- | --- | --- | --- | --- | --- | --- | --- | --- | --- | --- | --- |
| Cc1ccc(N(C(=O)c2nnsc2C)C(C(=O)NC2CCCCC2)c2cccc(O)c2)cc1F (centres undefined) | 48 | 0 | 0 | 0 | 0 | 0 | 6 | 14 | 25 |  |  |  | inhibition of growth at 50 µg/mL (Rhizoctonia solani): 30%; Activity (Nicotiana tabacum [3]): 32%; Activity (Tobacco mosaic virus [4]): 43%; Activity (Tobacco mosaic virus [5]): 67%; Activity (Tobacco mosaic virus [6]): 44%; Activity (Nicotiana tabacum [7]): 76%; inhibition at 100 µg/mL (Tobacco mosaic virus [8]): 25%; Activity (Nicotiana tabacum [9]): Non-toxic; Activity (Tobacco mosaic virus [10]): 23%; Activity (Tobacco mosaic virus [11]): 57%; Activity (Tobacco mosaic virus [12]): 44%; inhibition of growth at 50 µg/mL (Puccinia triticina): 0% |
| Cc1ccc(N(C(=O)c2nnsc2C)C(C(=O)NC(C)C)c2ccccc2C(F)(F)F)cc1Cl (centres undefined) | 16 | 36 | 57 | 17 | 43 | 18 | 13 | 24 | 23 | 10 | 29 | 70 |  |
| Cc1ccc(C(C(=O)NC(C)C)N(C(=O)c2nnsc2C)c2ccc(C)c(Cl)c2)cc1 (centres undefined) | 21 | 34 | 60 | 11 | 37 | 33 | 0 | 0 | 9 | 19 | 11 | 79 |  |
| Cc1ccc(N(C(=O)c2nnsc2C)C(C(=O)NC(C)C)c2ccc(O)cc2)cc1Cl (centres undefined) | 4 | 37 | 65 | 10 | 36 | 17 | 23 | 20 | 17 | 23 | 0 | 76 | Activity (Nicotiana tabacum [3]): 23%; Activity (Tobacco mosaic virus [4]): 8%; Activity (Tobacco mosaic virus [5]): 64%; Activity (Tobacco mosaic virus [6]): 36%; Activity (Nicotiana tabacum [7]): 41%; Activity (Nicotiana tabacum [9]): Non-toxic; Activity (Tobacco mosaic virus [12]): 50% |
| Cc1ccc(N(C(=O)c2nnsc2C)C(C(=O)NC(C)C)c2ccc([N+](=O)[O-])cc2)cc1Cl (centres undefined) | 19 | 39 | 60 | 4 | 33 | 17 | 21 | 4 | 9 | 23 | 14 | 79 |  |
| Cc1ccc(N(C(=O)c2nnsc2C)C(C(=O)NC(C)C)c2cccc([N+](=O)[O-])c2)cc1Cl (centres undefined) | 34 | 33 | 52 | 10 | 45 | 9 | 26 | 33 | 46 | 12 |  | 78 | inhibition at 100 µg/mL (Tobacco mosaic virus [8]): 28% |
| Cc1ccc(N(C(=O)c2nnsc2C)C(C(=O)NC(C)C)c2ccc(Cl)cc2)cc1Cl (centres undefined) | 32 | 37 | 60 | 7 | 47 | 21 | 19 | 4 | 9 | 26 | 25 | 76 |  |
| Cc1ccc(N(C(=O)c2nnsc2C)C(C(=O)NC(C)C)c2cccc(Cl)c2)cc1Cl (centres undefined) | 9 | 37 | 62 | 14 | 40 | 8 | 14 | 4 | 9 | 26 | 6 | 76 |  |
| Cc1ccc(N(C(=O)c2nnsc2C)C(C(=O)NC(C)C)c2ccccc2Cl)cc1Cl (centres undefined) | 8 | 49 | 72 | 13 | 27 | 21 | 23 | 23 | 25 | 23 | 3 | 76 |  |
| Cc1ccc(N(C(=O)c2nnsc2C)C(C(=O)NC(C)C)c2ccc(F)cc2)cc1Cl (centres undefined) | 19 | 42 | 63 | 17 | 36 | 13 | 5 | 27 | 25 | 14 | 14 | 70 |  |
| Cc1ccc(N(C(=O)c2nnsc2C)C(C(=O)NC(C)C)c2ccc(C(F)(F)F)cc2)cc1Cl (centres undefined) | 34 | 35 | 56 | 7 | 11 | 25 | 0 | 67 | 17 | 12 | 32 | 70 |  |
| Cc1ccc(N(C(=O)c2nnsc2C)C(C(=O)NC(C)C)c2cccc(C(F)(F)F)c2)cc1Cl (centres undefined) | 41 | 37 | 26 | 17 | 44 | 13 | 0 | 50 | 25 | 14 | 17 | 76 |  |
| NC(=O)c1ncn([C@@H]2O[C@H](CO)[C@@H](O)[C@H]2O)n1 [RIBAVIRIN] | 32 |  |  |  |  |  |  |  |  |  |  |  | Activity (Nicotiana tabacum [3]): 31%; Activity (Tobacco mosaic virus [4]): 30%; Activity (Tobacco mosaic virus [5]): 59%; Activity (Tobacco mosaic virus [6]): 59%; Activity (Nicotiana tabacum [7]): 28%; inhibition at 100 µg/mL (Tobacco mosaic virus [8]): 20%; Activity (Nicotiana tabacum [9]): Non-toxic; Activity (Tobacco mosaic virus [12]): 46% |
